{
  "source": "ChEMBL document CHEMBL3877241",
  "about": "(J Med Chem, 2016)",
  "key": {"[1]": {"target": "Non-receptor tyrosine-protein kinase TYK2 (Homo sapiens, UniProt P29597)", "assay": "Inhibition of human TYK2 (V877 to C1187 residues) expressed in mammalian expression system by KINOMEScan assay"}, "Histone deacetylase 8": {"target": "Histone deacetylase 8 (Homo sapiens, UniProt Q9BY41)", "sequence (Q9BY41 whole entry, the tested form may be a part)": "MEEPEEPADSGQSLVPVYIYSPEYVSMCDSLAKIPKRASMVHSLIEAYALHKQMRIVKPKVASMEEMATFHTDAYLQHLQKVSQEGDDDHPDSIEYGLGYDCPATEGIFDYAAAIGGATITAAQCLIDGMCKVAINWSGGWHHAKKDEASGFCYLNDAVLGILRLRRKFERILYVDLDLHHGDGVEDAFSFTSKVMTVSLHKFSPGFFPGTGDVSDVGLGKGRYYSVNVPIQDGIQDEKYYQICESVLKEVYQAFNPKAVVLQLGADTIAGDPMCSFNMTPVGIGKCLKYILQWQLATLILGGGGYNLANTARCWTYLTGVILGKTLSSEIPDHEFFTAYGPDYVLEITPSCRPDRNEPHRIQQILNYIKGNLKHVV", "assay": "Inhibition of human recombinant C-terminal His-tagged HDAC8 (1 to 377 residues) expressed in insect cells preincubated with enzyme followed by fluorogenic Arg-His-Lys(Ac)-Lys(Ac)-AMC substrate addition measured after 2 hrs by fluorescence assay", "method_in_brief": "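HDAC8 in 50 mM Tris-HCl pH 8.0, 137 mM NaCl, 2.7 mM KCl, 1 mM MgCl2 was pre-incubated with compound from DMSO. 50 µM Arg-His-Lys(Ac)-Lys(Ac) substrate was added and the reaction ran 2 h at 30 °C. Trichostatin A developer stopped it, with fluorescence read at Ex/Em 360/460 nm. IC50 from a 10-dose curve.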"}, "[2]": {"assay": "Antiproliferative activity against human KMS-12-BM cells after 48 hrs by CellTiter-Glo assay", "assay_type": "functional, cell-based"}, "[3]": {"target": "Receptor-type tyrosine-protein kinase FLT3 (Homo sapiens) (UniProt P36888)", "assay": "Inhibition of FLT3 (unknown origin) at 0.1 uM preincubated for 20 mins followed by [33P]ATP addition measured after 120 mins by Hotspot assay relative to control", "method_in_brief": "(§1)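 Radiometric HotSpot kinase assay. Buffer: 20 mM HEPES pH 7.5, 10 mM MgCl2, 1 mM EGTA, 0.02% Brij35, 0.02 mg/mL BSA, 0.1 mM Na3VO4, 2 mM DTT, 1% DMSO. Compound added about 20 min before ATP/[33P]ATP (10 μM final). Reactions run 120 min at 25 °C, spotted on P81 filters and washed in phosphoric acid. Activity expressed relative to DMSO after background subtraction. Single-concentration panel at 100 nM in duplicate.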"}, "[4]": {"target": "Phosphatidylinositol 4,5-bisphosphate 3-kinase catalytic subunit gamma isoform (Homo sapiens, UniProt P48736)", "sequence (P48736 whole entry, the tested form may be a part, canonical isoform)": "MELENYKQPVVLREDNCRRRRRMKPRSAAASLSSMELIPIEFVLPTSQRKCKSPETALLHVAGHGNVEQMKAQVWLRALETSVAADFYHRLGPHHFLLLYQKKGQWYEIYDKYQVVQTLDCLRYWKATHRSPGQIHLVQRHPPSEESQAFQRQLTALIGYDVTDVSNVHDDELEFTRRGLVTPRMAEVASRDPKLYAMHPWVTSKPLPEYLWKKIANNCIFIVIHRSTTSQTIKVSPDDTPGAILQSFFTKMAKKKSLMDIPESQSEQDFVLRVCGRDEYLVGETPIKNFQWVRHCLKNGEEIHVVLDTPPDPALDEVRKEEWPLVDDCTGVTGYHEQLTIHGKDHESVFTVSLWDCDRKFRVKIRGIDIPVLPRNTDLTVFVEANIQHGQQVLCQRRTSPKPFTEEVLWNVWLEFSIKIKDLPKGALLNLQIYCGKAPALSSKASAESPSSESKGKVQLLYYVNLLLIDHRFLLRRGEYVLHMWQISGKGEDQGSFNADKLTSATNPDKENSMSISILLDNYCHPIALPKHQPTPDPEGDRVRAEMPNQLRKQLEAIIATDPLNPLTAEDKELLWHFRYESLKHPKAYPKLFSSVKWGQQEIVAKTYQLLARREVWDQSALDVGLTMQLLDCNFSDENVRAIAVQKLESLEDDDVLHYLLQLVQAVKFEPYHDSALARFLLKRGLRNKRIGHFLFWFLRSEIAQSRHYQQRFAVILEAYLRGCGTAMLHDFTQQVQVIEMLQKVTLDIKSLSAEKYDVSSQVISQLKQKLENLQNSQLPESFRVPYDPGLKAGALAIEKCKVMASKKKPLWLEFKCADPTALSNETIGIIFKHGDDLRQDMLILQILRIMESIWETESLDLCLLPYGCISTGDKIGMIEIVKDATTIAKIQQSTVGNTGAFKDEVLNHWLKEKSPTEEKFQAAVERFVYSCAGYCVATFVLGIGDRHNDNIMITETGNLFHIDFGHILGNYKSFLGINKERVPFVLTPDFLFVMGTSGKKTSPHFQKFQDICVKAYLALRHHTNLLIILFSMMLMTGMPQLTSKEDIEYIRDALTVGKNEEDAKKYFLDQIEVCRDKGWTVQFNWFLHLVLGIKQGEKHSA", "assay": "Inhibition of human PI3Kgamma (S144 to A1102 residues) expressed in mammalian expression system by KINOMEScan assay"}, "MOLM-14 [5]": {"tested_on": "MOLM-14", "assay": "Induction of apoptosis in human MOLM14 cells assessed as necrotic cells at 3 uM after 48 hrs by Annexin-V FITC/propidium iodide staining based flow cytometry (reference value: 0.1%)", "assay_type": "functional", "method_in_brief": "(§2)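 MOLM-14 cells treated 48 h at the stated concentrations; doxorubicin as positive control. Stained with Annexin V-FITC and propidium iodide and analysed by flow cytometry (at least 10,000 events). Gated quadrants: Annexin V−/PI− viable, Annexin V+/PI− early apoptotic, Annexin V+/PI+ late apoptotic.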"}, "[6]": {"target": "Mitogen-activated protein kinase 8 (Homo sapiens, UniProt P45983)", "sequence (P45983 whole entry, the tested form may be a part)": "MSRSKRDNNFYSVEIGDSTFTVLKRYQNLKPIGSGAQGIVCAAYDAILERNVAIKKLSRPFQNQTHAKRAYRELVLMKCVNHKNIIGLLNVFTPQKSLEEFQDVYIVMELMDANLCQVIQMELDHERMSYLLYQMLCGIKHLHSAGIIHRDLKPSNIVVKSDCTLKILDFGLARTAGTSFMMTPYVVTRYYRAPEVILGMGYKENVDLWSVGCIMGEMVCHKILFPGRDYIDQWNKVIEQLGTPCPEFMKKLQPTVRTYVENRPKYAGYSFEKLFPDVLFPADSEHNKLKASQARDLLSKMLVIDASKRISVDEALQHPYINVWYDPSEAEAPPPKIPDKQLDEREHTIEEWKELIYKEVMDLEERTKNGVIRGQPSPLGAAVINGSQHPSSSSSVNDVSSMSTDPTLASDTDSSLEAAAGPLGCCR", "assay": "Inhibition of full length human MAPK8 (M1 to Q384 residues) expressed in mammalian expression system assessed as residual activity at 100 nM by KINOMEScan assay relative to control", "method_in_brief": "(§3)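 DiscoveRx KINOMEscan competition binding against ATP sites in a 97-kinase panel, with compound at 100 nM. Binding reported as % of control.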"}, "MOLM-14 [7]": {"tested_on": "MOLM-14", "assay": "Induction of apoptosis in human MOLM14 cells assessed as early apoptotic cells at 3 uM after 48 hrs by Annexin-V FITC/propidium iodide staining based flow cytometry (reference value: 3.6 to 3.7%)", "assay_type": "functional", "method_in_brief": "as §2"}, "[8]": {"target": "Tyrosine-protein kinase JAK1 (Homo sapiens) (UniProt P23458)", "sequence (P23458 whole entry)": "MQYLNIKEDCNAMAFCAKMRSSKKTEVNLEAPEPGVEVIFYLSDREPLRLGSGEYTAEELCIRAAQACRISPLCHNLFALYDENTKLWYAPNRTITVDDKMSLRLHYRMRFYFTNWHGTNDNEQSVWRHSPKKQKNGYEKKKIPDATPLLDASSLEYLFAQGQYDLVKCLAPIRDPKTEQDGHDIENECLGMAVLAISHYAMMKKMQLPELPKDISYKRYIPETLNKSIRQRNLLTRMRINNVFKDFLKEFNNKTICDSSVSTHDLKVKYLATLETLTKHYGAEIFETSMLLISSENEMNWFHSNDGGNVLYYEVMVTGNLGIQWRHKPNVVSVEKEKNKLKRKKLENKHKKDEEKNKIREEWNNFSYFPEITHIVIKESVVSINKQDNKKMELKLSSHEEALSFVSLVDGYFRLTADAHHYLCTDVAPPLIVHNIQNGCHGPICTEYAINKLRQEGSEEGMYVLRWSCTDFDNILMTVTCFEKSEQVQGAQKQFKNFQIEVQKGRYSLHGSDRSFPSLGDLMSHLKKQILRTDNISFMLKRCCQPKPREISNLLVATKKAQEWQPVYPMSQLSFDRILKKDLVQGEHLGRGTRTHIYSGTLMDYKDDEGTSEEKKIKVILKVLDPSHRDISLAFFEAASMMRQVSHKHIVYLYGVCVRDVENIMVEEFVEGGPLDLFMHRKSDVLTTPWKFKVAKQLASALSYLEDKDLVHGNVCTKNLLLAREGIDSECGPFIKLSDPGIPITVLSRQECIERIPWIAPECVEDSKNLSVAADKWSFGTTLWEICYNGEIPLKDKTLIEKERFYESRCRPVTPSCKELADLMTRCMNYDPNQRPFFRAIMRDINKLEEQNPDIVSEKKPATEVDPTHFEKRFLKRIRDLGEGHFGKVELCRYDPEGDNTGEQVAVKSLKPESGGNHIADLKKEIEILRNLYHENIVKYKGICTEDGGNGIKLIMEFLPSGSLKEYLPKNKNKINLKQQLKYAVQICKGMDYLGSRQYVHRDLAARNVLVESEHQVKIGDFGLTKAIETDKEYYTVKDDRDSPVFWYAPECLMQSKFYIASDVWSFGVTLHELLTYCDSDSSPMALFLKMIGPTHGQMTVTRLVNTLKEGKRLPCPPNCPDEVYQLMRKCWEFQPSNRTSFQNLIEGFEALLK", "assay": "Inhibition of JAK1 (unknown origin) at 0.1 uM preincubated for 20 mins followed by [33P]ATP addition measured after 120 mins by Hotspot assay relative to control", "method_in_brief": "as §1"}, "[9]": {"target": "Mitogen-activated protein kinase 10 (Homo sapiens, UniProt P53779)", "assay": "Inhibition of full length human MAPK10 (V28 to Q422 residues) expressed in mammalian expression system by KINOMEScan assay"}, "[10]": {"target": "Polyamine deacetylase HDAC10 (Homo sapiens, UniProt Q969S8)", "sequence (Q969S8 whole entry)": "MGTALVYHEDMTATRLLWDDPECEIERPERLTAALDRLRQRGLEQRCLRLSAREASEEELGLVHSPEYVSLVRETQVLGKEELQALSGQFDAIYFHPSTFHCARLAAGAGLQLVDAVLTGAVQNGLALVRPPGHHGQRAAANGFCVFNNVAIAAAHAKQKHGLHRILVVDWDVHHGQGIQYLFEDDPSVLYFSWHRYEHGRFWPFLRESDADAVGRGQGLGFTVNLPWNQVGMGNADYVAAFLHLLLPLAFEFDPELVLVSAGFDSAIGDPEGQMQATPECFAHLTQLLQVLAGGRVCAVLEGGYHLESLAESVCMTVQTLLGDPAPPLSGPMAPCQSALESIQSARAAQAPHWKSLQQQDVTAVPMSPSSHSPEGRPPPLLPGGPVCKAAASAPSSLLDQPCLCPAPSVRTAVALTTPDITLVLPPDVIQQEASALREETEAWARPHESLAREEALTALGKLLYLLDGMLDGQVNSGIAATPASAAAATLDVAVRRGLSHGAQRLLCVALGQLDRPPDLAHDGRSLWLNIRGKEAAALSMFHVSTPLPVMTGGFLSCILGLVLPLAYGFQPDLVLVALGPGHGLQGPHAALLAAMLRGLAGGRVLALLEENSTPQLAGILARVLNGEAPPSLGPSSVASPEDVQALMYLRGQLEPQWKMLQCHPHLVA", "assay": "Inhibition of HDAC10 (unknown origin) preincubated with enzyme followed by fluorogenic Arg-His-Lys-Lys(Ac)-AMC substrate addition measured after 2 hrs by fluorescence assay"}, "[11]": {"assay": "Antiproliferative activity against human MOLM14 cells harboring FLT3-ITD mutant after 48 hrs by CellTiter-Glo assay", "assay_type": "functional, cell-based", "conditions": "MOLM-14, 48 h"}, "[12]": {"assay": "Therapeutic index, ratio of IC50 for mouse TAMH cells to IC50 for human cancer cells", "conditions": "cancer cell lines"}, "MOLM-14 [13]": {"tested_on": "MOLM-14", "assay": "Induction of apoptosis in human MOLM14 cells assessed as late apoptotic cells at 3 uM after 48 hrs by Annexin-V FITC/propidium iodide staining based flow cytometry (reference value: 2.1 to 2.2%)", "assay_type": "functional", "method_in_brief": "as §2"}, "[14]": {"target": "Tyrosine-protein kinase JAK2 (Homo sapiens, UniProt O60674)", "assay": "Inhibition of human JAK2 JH1 catalytic domain (A829 to G1132 residues) expressed in mammalian expression system assessed as residual activity at 100 nM by KINOMEScan assay relative to control", "method_in_brief": "as §3"}, "MOLM-14 [15]": {"tested_on": "MOLM-14", "assay": "Induction of apoptosis in human MOLM14 cells assessed as live cells at 3 uM after 48 hrs by Annexin-V FITC/propidium iodide staining based flow cytometry (reference value: 94 to 94.1%)", "assay_type": "functional", "method_in_brief": "as §2"}, "[16]": {"assay": "Apparent intrinsic clearance in rat liver microsomes at 3 uM preincubated for 5 mins followed by NADPH addition measured after 45 mins by LC-MS/MS analysis", "assay_type": "ADME", "conditions": "read-out: CLH(app)", "method_in_brief": "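Male and female rat liver microsomes (0.3 mg protein/mL final) with compound at 3 μM final in 0.1 M phosphate buffer pH 7.4. Preincubated 5 min at 37 °C, then started with NADPH (1 mM final). Sampled at 0, 5, 10, 15, 30 and 45 min and quenched with cold acetonitrile containing internal standard. Read by LC-MS/MS; run in triplicate; midazolam (3 μM) as positive control.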"}, "MOLM-14 [17]": {"tested_on": "MOLM-14", "assay": "Induction of apoptosis in human MOLM14 cells assessed as early apoptotic cells at 1.5 uM after 48 hrs by Annexin-V FITC/propidium iodide staining based flow cytometry (reference value: 3.6 to 3.7%)", "assay_type": "functional"}, "[18]": {"target": "Tyrosine-protein kinase JAK3 (Homo sapiens) (UniProt P52333)", "sequence (P52333 whole entry, the tested form may be a part)": "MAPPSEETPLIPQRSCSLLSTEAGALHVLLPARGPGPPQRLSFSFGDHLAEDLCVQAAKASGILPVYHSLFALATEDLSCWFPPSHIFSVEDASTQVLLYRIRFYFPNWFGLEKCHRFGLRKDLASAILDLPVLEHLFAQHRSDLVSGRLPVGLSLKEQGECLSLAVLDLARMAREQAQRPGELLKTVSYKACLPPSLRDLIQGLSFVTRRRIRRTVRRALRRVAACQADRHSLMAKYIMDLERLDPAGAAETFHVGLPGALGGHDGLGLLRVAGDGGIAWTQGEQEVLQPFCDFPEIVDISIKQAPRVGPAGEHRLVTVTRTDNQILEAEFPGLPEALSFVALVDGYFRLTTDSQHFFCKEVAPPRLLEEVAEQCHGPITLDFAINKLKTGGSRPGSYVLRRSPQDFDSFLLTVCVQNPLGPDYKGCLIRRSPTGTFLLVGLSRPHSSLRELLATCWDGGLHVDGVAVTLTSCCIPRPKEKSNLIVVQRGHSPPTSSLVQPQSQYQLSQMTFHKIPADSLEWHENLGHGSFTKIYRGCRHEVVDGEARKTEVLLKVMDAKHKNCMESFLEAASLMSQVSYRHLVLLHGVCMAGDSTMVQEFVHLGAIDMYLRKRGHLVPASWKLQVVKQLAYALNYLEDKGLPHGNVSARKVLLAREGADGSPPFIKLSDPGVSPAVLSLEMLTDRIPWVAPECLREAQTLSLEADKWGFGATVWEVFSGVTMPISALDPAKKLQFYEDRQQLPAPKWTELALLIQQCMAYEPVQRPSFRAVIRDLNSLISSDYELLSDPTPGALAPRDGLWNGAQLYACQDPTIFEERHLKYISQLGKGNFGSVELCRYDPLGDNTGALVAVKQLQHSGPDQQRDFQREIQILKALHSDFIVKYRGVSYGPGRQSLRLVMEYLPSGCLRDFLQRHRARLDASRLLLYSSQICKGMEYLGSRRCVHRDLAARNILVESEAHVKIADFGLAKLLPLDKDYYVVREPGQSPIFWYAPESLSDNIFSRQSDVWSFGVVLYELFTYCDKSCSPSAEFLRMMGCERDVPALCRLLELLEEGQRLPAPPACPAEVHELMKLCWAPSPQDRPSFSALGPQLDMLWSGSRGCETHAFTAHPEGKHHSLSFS", "assay": "Inhibition of human JAK3 JH1 catalytic domain (I781 to S1124 residues) expressed in mammalian expression system assessed as residual activity at 100 nM by KINOMEScan assay relative to control", "method_in_brief": "as §3"}, "[19]": {"tested_on": "Tyrosine-protein kinase JAK2 (Homo sapiens), O60674 [V617F]", "assay": "Induction of JAK2 V617F mutant phosphorylation at Y1007/8 residues in HEL 92.1.7 cells at 0.1 to 1 uM after 1 hr by immunoblot method", "assay_type": "cell-based", "method_in_brief": "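HEL92.1.7 cells seeded at 5x10^5/mL and treated 1 h at 0, 0.1, 0.5 and 1 μM. Lysed in RIPA with phosphatase/protease inhibitors, run on 10% SDS-PAGE and blotted to PVDF. Probed for acetyl-tubulin, acetyl-H3 (Lys9/Lys14), p-JAK2 (Y1007/1008) and p-STAT5 (Tyr694); membranes re-probed for tubulin, H3, JAK2 and STAT5. Quantified by densitometry.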"}, "[20]": {"assay": "Antiproliferative activity against human PC3 cells after 72 hrs by MTT assay", "assay_type": "functional, cell-based", "conditions": "PC-3, 72 h"}},
  "note": "Active and inactive are the calls of the source. No cut-off for these calls is given here.",
  "data": [
    {"smiles": "O=C(CCCCCCOc1ccc2cc1COC/C=C/COCc1cccc(c1)-c1ccnc(n1)N2)NO", "values": [
      {"measurement": "IC50", "setting": "[1]", "result": "10 to 1000", "unit": "nM"},
      {"measurement": "IC50", "setting": "Histone deacetylase 8", "result": 740, "unit": "nM"},
      {"measurement": "IC50", "setting": "[2]", "result": 2110, "unit": "nM"},
      {"measurement": "inhibition", "setting": "[3]", "result": 67, "unit": "%"},
      {"measurement": "IC50", "setting": "[4]", "result": "10 to 1000", "unit": "nM"},
      {"measurement": "Activity", "setting": "MOLM-14 [5]", "result": 1.3, "unit": "%"},
      {"measurement": "Activity", "setting": "[6]", "result": 26, "unit": "%"},
      {"measurement": "Activity", "setting": "MOLM-14 [7]", "result": 24.4, "unit": "%"},
      {"measurement": "inhibition", "setting": "[8]", "result": 8.7, "unit": "%"},
      {"measurement": "IC50", "setting": "[9]", "result": "1000 to 10000", "unit": "nM"},
      {"measurement": "IC50", "setting": "[10]", "result": 80, "unit": "nM"},
      {"measurement": "IC50", "setting": "[11]", "result": 1140, "unit": "nM"},
      {"measurement": "selectivity ratio", "setting": "[12]", "result": 8.7},
      {"measurement": "Activity", "setting": "MOLM-14 [13]", "result": 34.3, "unit": "%"},
      {"measurement": "Activity", "setting": "[14]", "result": 0, "unit": "%"},
      {"measurement": "Activity", "setting": "MOLM-14 [15]", "result": 29.9, "unit": "%"},
      {"measurement": "CLint scaled at 3 µM", "setting": "[16]", "result": "178 to 272", "unit": "mL/min/kg"},
      {"measurement": "Activity", "setting": "MOLM-14 [17]", "result": 12.7, "unit": "%"},
      {"measurement": "Activity", "setting": "[18]", "result": 7.9, "unit": "%"},
      {"measurement": "Activity", "setting": "[19]", "result": "Active"},
      {"measurement": "IC50", "setting": "[20]", "result": 1700, "unit": "nM"}
    ]}
  ]
}
